{"data": "Published values of several laboratories", "target": "Estrogen receptor (ESR1, Homo sapiens, UniProt P03372)", "One construct used (P03372 1-595)": "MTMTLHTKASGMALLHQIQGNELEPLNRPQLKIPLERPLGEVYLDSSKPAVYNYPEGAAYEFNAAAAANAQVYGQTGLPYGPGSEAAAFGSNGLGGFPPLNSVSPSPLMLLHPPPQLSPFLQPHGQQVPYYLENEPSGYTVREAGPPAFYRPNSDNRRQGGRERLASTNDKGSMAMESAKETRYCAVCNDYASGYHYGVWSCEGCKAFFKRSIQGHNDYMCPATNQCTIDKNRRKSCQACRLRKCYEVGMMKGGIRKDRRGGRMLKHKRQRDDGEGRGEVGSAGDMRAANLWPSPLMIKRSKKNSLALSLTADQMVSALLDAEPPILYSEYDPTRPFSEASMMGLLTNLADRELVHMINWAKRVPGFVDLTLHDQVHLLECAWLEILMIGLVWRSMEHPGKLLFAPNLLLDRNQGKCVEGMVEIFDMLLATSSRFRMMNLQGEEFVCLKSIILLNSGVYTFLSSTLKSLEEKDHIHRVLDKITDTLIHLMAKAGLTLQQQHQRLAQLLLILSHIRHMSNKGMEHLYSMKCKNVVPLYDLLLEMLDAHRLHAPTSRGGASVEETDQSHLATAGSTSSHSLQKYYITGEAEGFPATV", "note": "Each line is one published result; the experiments were not run side by side."}
{"SMILES": "c1ccc(C(NCCNC(c2ccccc2)c2ccccc2)c2ccccc2)cc1", "assay": "cell-free assay", "conditions": "10 µM", "quantity": "inhibition", "value": "63%"}
{"SMILES": "Clc1cccc(-c2cccc(Cl)c2)c1", "assay": "reporter gene, agonist, luciferase", "quantity": "Emax", "value": "< 20%"}
{"SMILES": "CC(C)N1CCC[C@H]1CNC(=O)c1cn(C2CCCC2)c(=O)c2c1c1ccccc1n2C", "assay": "ligand displacement, radioligand", "conditions": "10 µM", "quantity": "inhibition", "value": "15%"}
{"SMILES": "Clc1ccc(-c2cc(Cl)ccc2Cl)cc1", "assay": "reporter gene, agonist, luciferase", "quantity": "Emax", "value": "< 20%"}
{"SMILES": "COCc1c(-c2cc3cc(C)cc(OC)c3s2)c2c(N)ncnn2c1CN1CCNC(=O)C1", "assay": "ligand displacement, radioligand", "conditions": "10 µM", "quantity": "inhibition", "value": "6%"}
{"SMILES": "C[C@H](C(=O)N[C@H]1COc2ccccc2[C@@H]1S(C)(=O)=O)c1ccc(F)cc1", "assay": "cell-free assay", "conditions": "10 µM", "quantity": "inhibition", "value": "7%"}
{"SMILES": "COc1ccc(S(=O)(=O)N2CCCCC2)cc1C", "assay": "ligand displacement, radioligand", "conditions": "10 µM", "quantity": "inhibition", "value": "< 30%"}
{"SMILES": "O=C(Nc1cccnn1)N1CCN([C@@H]2CCOc3cc(C(F)(F)F)ccc32)CC1", "assay": "cell-free assay", "conditions": "20 µM", "quantity": "inhibition", "value": "0%"}
